Laboratory results taken from ChEMBL document CHEMBL1142556, “cis-parthenolid-9-one from Anvillea garcinii” (2000).
Converted amounts (≈) assume the structure as drawn.

Assays:
[1] = Cytotoxicity against human ovarian cancer cells; assay type: functional, Cancer cell lines; conditions: for EC50: Homo sapiens, Cancer cell lines, read-out: ED50 (the source's name)
How it was run: (§1)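 Tested in vitro by the National Cancer Institute screen. Values are averages over each cell-line subpanel. Potency is reported two ways: C50, the half-maximal effective dose in μmol/L, and ED50, the dose that inhibits net cell growth to 50% of control growth in μg/mL.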

[2] = Cytotoxicity against human leukemia cells; assay type: functional, Leukemia cell; conditions: for EC50: Homo sapiens, Leukemia cell, read-out: ED50 (the source's name); how it was run: as §1
[3] = Cytotoxicity against human lung cancer cells; assay type: functional, Cancer cell lines; conditions: for EC50: Homo sapiens, Cancer cell lines, read-out: ED50 (the source's name); how it was run: as §1
[4] = Cytotoxicity against human colon cancer cells; assay type: functional, Cancer cell lines; conditions: for EC50: Homo sapiens, Cancer cell lines, read-out: ED50 (the source's name); how it was run: as §1
[5] = Cytotoxicity against human breast cancer cells; assay type: functional, Cancer cell lines; conditions: for EC50: Homo sapiens, Cancer cell lines, read-out: ED50 (the source's name); how it was run: as §1
[6] = Cytotoxicity against human prostate cancer cells; assay type: functional, Cancer cell lines; conditions: for EC50: Homo sapiens, Cancer cell lines, read-out: ED50 (the source's name); how it was run: as §1
[7] = Cytotoxicity against human central nervous system cancer cells; assay type: functional, Cancer cell lines; conditions: for EC50: Homo sapiens, Cancer cell lines, read-out: ED50 (the source's name); how it was run: as §1
[8] = Cytotoxicity against human melanoma cells; assay type: functional, Melanoma cell; conditions: for EC50: Homo sapiens, Melanoma cell, read-out: ED50 (the source's name); how it was run: as §1
[9] = Cytotoxicity against human renal cancer cells; assay type: functional, Cancer cell lines; conditions: for EC50: Homo sapiens, Cancer cell lines, read-out: ED50 (the source's name); how it was run: as §1

Row | SMILES | C50 [1] [µmol/L] | EC50 [1] [µg/mL] | C50 [2] [µmol/L] | EC50 [2] [µg/mL] | C50 [3] [µmol/L] | EC50 [3] [µg/mL] | C50 [4] [µmol/L] | EC50 [4] [µg/mL] | C50 [5] [µmol/L] | EC50 [5] [µg/mL] | C50 [6] [µmol/L] | EC50 [6] [µg/mL] | C50 [7] [µmol/L] | EC50 [7] [µg/mL] | C50 [8] [µmol/L] | EC50 [8] [µg/mL] | C50 [9] [µmol/L] | EC50 [9] [µg/mL]
1 | C=C1C(=O)O[C@H]2[C@H]1CC(=O)/C(C)=C/CC[C@@]1(C)O[C@@H]21 | 1.4 | 0.37 (≈ 1.41 µM) | 0.08 | 0.02 (≈ 0.0762 µM) | 1.8 | 0.47 (≈ 1.79 µM) | 0.32 | 0.08 (≈ 0.305 µM) | 0.6 | 0.16 (≈ 0.61 µM) | 2.2 | 0.57 (≈ 2.17 µM) | 2.9 | 0.76 (≈ 2.9 µM) | 0.57 | 0.15 (≈ 0.572 µM) | 0.41 | 0.11 (≈ 0.419 µM)
2 | C=C1C(=O)O[C@H]2[C@H]1CC(=O)/C(C)=C\CC[C@@]1(C)O[C@@H]21 | 11.9 | 3.13 (≈ 11.9 µM) | 1.94 | 0.51 (≈ 1.94 µM) | 13.4 | 3.51 (≈ 13.4 µM) | 7.3 | 1.91 (≈ 7.28 µM) | 9.81 | 2.57 (≈ 9.8 µM) | 14.4 | 3.77 (≈ 14.4 µM) | 17.1 | 4.47 (≈ 17 µM) | 10.6 | 2.77 (≈ 10.6 µM) | 8.05 | 2.11 (≈ 8.04 µM)
